Drawing on ChEMBL document CHEMBL1154801, “Novel phosphoramidates with porphine and nitrogenous drug: one-pot synthesis and orientation to cancer cells” (Eur J Med Chem, 2010), this text covers IC50 and Activity for 7 compounds.

For one data set, the system named is Bel-7402. The data set can be described thus: Cytotoxicity against human Bel7402 cells after 48 hrs in the dark by MTT assay. The format is functional, cell-based. The conditions noted are these: Bel-7402, 48 h. An outline of the steps: (§1)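 Cells seeded at 5000 per well and left to attach overnight. Compounds were taken from 50 mM DMSO stocks and diluted to final concentrations of 2.5–100 μM. Cells were exposed for 48 h in the dark, then given MTT (5 mg/mL in PBS) for 3 h. Formazan was dissolved in DMSO and absorbance read at 570 nm. The 50% cell-death concentration (IC50) was determined.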
In general terms: Tetrazolium assays rely on reduction of a dye to a coloured formazan, in cell work by metabolically active cells.

Data set [1] is described as follows: Cytotoxicity against human L02 cells after 48 hrs in the dark by MTT assay. The conditions noted are these: l02, 48 h. The format is cell-based. An outline of the steps:
as §1

In the data set on Bel-7402, `O=P(NCCCl)(NCCCl)Oc1ccc(-c2c3nc(c(-c4ccc(Cl)cc4)c4ccc([nH]4)c(-c4ccc(Cl)cc4)c4nc(c(-c5ccc(Cl)cc5)c5ccc2[nH]5)C=C4)C=C3)cc1` yielded an IC50 of 20.3 µM. The Activity result in data set [1] is “Non-toxic”.
`O=Cc1ccc(OP(=O)(NCCCl)NCCCl)cc1`: in the data set on Bel-7402, the half-inhibitory concentration (IC50) was > 150 µM. For the same compound, the Activity result in data set [1] was “Toxic”.
Consider `CC1=C(CCC(=O)O)c2cc3[nH]c(cc4nc(cc5[nH]c(cc1n2)c(C)c5C(C)O)C(C)=C4C(C)O)c(C)c3CCC(=O)O` (stereo not drawn), for which the half-maximal inhibitory concentration (IC50) in the data set with Bel-7402 came out at 8.93 µM.
With `O=P(NCCCl)(NCCCl)Oc1ccc(-c2c3nc(c(-c4ccccc4)c4ccc([nH]4)c(-c4ccccc4)c4nc(c(-c5ccccc5)c5ccc2[nH]5)C=C4)C=C3)cc1`, half-maximal inhibition with Bel-7402 (IC50) was put at 14.4 µM. The Activity result in data set [1] is “Non-toxic”.
`Cc1ccc(-c2c3nc(c(-c4ccc(C)cc4)c4ccc([nH]4)c(-c4ccc(OP(=O)(NCCCl)NCCCl)cc4)c4nc(c(-c5ccc(C)cc5)c5ccc2[nH]5)C=C4)C=C3)cc1` returned an IC50 with Bel-7402 of 11.4 µM. The Activity entry in data set [1] is “Non-toxic”.
In the case of `COc1ccc(-c2c3nc(c(-c4ccc(OC)cc4)c4ccc([nH]4)c(-c4ccc(OP(=O)(NCCCl)NCCCl)cc4)c4nc(c(-c5ccc(OC)cc5)c5ccc2[nH]5)C=C4)C=C3)cc1`, half-maximal inhibition in the data set on Bel-7402 (IC50) required 17.3 µM. Also, in data set [1], the Activity entry is on record as “Non-toxic”.
In the data set with Bel-7402, `O=P(NCCCl)(NCCCl)Oc1ccc(-c2c3nc(c(-c4ccc(Br)cc4)c4ccc([nH]4)c(-c4ccc(Br)cc4)c4nc(c(-c5ccc(Br)cc5)c5ccc2[nH]5)C=C4)C=C3)cc1` showed an IC50 of 8.41 µM. Moreover, the Activity result in data set [1] is “Non-toxic”.

Usually IC50 stands for the concentration at which inhibition is half-maximal. Lower therefore signals inhibition by little substance.
